# Assay results published in ChEMBL document CHEMBL4339190, “2,6-Disubstituted imidazo[2,1-b][1,3,4]thiadiazole derivatives as potent staphylococcal biofilm inhibitors” (Eur J Med Chem, 2019).
# Calls of active or inactive are those of the source. No cut-off for these calls is given here.
# Tests used:
# [1] = tested on: Escherichia coli; assay: Antimicrobial activity against Escherichia coli ATCC 25922 assessed as growth inhibition of planktonic forms incubated for 24 hrs; assay type: organism-based; conditions: in vitro
# Outline: (§1)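 Broth microdilution in tryptic soy broth. Two-fold series 100 to 0.75 μg/mL made from a 1 mg/mL stock in 0.9% NaCl. Inoculum ~10⁶ cfu/mL taken from a 24 h culture, 37 °C 24 h.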
# [2] = tested on: Staphylococcus aureus; assay: Antimicrobial activity against Staphylococcus aureus ATCC 25923 assessed as growth inhibition of planktonic forms incubated for 24 hrs; assay type: organism-based; conditions: in vitro; outline: as §1
# [3] = tested on: Staphylococcus epidermidis; assay: Antibiofilm activity against Staphylococcus epidermidis ATCC 12228 incubated for 24 hrs by crystal violet-staining based assay; assay type: functional
# Outline: (§2)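 Biofilm prevention: 0.5 McFarland inoculum (2.5 µL) in 100 µL TSB with 2% w/v glucose, compound present from the start over 100–0.1 µg/mL, 37 °C 24 h. Washed with PBS, stained 0.1% w/v crystal violet 30 min, eluted with 33% v/v acetic acid, read at 570 nm. BIC50 (50% inhibition versus untreated control) derived by linear regression; triplicate, repeated at least twice.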
# [4] = tested on: Pseudomonas aeruginosa; assay: Antibiofilm activity against Pseudomonas aeruginosa ATCC 15442 assessed as inhibition of biofilm formation at 100 ug/ml incubated for 24 hrs by crystal violet-staining based assay; assay type: functional; conditions: ATCC 15442, 24 h
# [5] = tested on: Escherichia coli; assay: Antibiofilm activity against Escherichia coli ATCC 25922 assessed as inhibition of biofilm formation at 100 ug/ml incubated for 24 hrs by crystal violet-staining based assay; assay type: functional; conditions: ATCC 25922, 24 h
# [6] = tested on: Bacteria; assay: Inhibition of recombinant bacterial SrtA at 100 uM using 5-FAM/QXL 520 Sortase as substrate preincubated for 10 mins followed by substrate addition and measured every 5 mins for 60 mins by fluorescence assay
# Outline: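 FRET kit assay: 2.5 µg/ml recombinant SrtA, 4 µM fluorescent peptide substrate, compound at 100 µM in 1% DMSO. Compound and enzyme added first, then substrate. Fluorescence (Ex/Em 490/520 nm) recorded every 5 min for 60 min. Substrate without enzyme served as negative control and 4-(hydroxymercuri)benzoic acid as positive control.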
# [7] = tested on: Staphylococcus aureus; assay: Antibiofilm activity against Staphylococcus aureus ATCC 25923 incubated for 24 hrs by crystal violet-staining based assay; assay type: functional; outline: as §2
# [8] = tested on: Staphylococcus aureus; assay: Antibiofilm activity against Staphylococcus aureus ATCC 6538 incubated for 24 hrs by crystal violet-staining based assay; assay type: functional; outline: as §2
# [9] = tested on: Staphylococcus aureus; assay: Antibiofilm activity against 24 hrs preformed biofilm of Staphylococcus aureus ATCC 25923 assessed as dispersion of bacteria incubated for 24 hrs by crystal violet-staining based assay; assay type: functional, organism-based; conditions: ATCC 25923, 24 h
# Outline: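 Preformed biofilm: 0.5 McFarland suspension (2.5 µl) grown 24 h in TSB with 2% w/v glucose. Wells washed twice with PBS and refilled with fresh TSB, then compound added at graded concentrations starting at or above the planktonic MIC. Incubated a further 24 h at 37 °C, washed, heat-fixed 60 °C 1 h, 0.1% crystal violet 30 min, dye solubilized, A540. Percent inhibition versus untreated growth control; triplicate, repeated at least twice.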
# [10] = tested on: Staphylococcus aureus; assay: Antimicrobial activity against Staphylococcus aureus ATCC 6538 assessed as growth inhibition of planktonic forms incubated for 24 hrs; assay type: organism-based; conditions: in vitro; outline: as §1
# [11] = tested on: Pseudomonas aeruginosa; assay: Antimicrobial activity against Pseudomonas aeruginosa ATCC 15442 assessed as growth inhibition of planktonic forms incubated for 24 hrs; assay type: organism-based; conditions: in vitro; outline: as §1
# [12] = tested on: Staphylococcus epidermidis; assay: Antimicrobial activity against Staphylococcus epidermidis ATCC 12228 assessed as growth inhibition of planktonic forms incubated for 24 hrs; assay type: organism-based; conditions: in vitro; outline: as §1
# [13] = tested on: Staphylococcus aureus; assay: Antibiofilm activity against Staphylococcus aureus ATCC 25923 assessed as inhibition of biofilm formation at 100 ug/ml incubated for 24 hrs by crystal violet-staining based assay; assay type: functional; conditions: ATCC 25923, 24 h
# [14] = tested on: Staphylococcus aureus; assay: Antibiofilm activity against Staphylococcus aureus ATCC 6538 assessed as inhibition of biofilm formation at 100 ug/ml incubated for 24 hrs by crystal violet-staining based assay; assay type: functional; conditions: ATCC 6538, 24 h
inhibition [6],IC50 [9] [µg/mL],SMILES,MIC [1] [µg/mL],MIC [2] [µg/mL],MBIC50 [3] [µM],inhibition [3],inhibition at 100 µg/mL [4] [%],inhibition at 100 µg/mL [5] [%],MBIC50 [7] [µM],MBIC90 [7] [µg/mL],inhibition [7],MBIC50 [8] [µM],inhibition [8],MIC [10] [µg/mL],MIC [11] [µg/mL],MIC [12] [µg/mL],inhibition at 100 µg/mL [13] [%],inhibition at 100 µg/mL [14] [%]
inactive,142,Br.COc1ccc(OC)c(-c2cn3nc(-c4c[nH]c5ccccc45)sc3n2)c1,> 100,> 100,29.9,Dose-dependent effect,< 15,< 15,1.2,36.5,Dose-dependent effect,18.5,Dose-dependent effect,> 100,> 100,> 100,,
,,Br.COc1cccc(-c2cn3nc(-c4cn(C)c5ccc(Cl)cc45)sc3n2)c1,> 100,> 100,23.9,Dose-dependent effect,< 15,< 15,,,,,,> 100,> 100,> 100,< 15,< 15
,,Cn1cc(-c2nn3cc(-c4ccccc4)nc3s2)c2cc(Cl)ccc21,> 100,> 100,36.5,Dose-dependent effect,< 15,< 15,,,,,,> 100,> 100,> 100,< 15,< 15
